RGS4 pot – potentiators or activators of RGS4. AID 463111. B-score at 10 µM. HEK293 M3R/inducible RGS4, carbachol calcium flux Fluo4; stronger effect = lower value. 310,000 compounds, 0.92% hits;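 active means B-score of the integrated calcium signal more than 4 SD below the library mean, with starting fluorescence not abnormally high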;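 further: negative B-score means reduced calcium response which marks RGS4 activation or potentiation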
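Test system: HEK293 cells with stable M3R and inducible RGS4; also added: carbachol at ECmax as muscarinic agonist stimulus; schedule: dye loading 30 min 37 °C, buffer rest 30 min RT; technique: kinetic calcium fluorescence imaging with Fluo4-AM dye, 2 µM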
RGS4 block – human RGS4 inhibition. P49798. HEK293 M3R/RGS4 inducible, Fluo-4 calcium flux; stronger effect = higher value; triggered by carbachol at its EC20. B-score at 10 µM. 310,000 compounds, 0.45% hits;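 active means B-score, a plate-corrected calcium signal, over three deviations above library mean, with baseline fluorescence within five deviations of library mean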;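 further: RGS4 expression induced by doxycycline in cells with stable M3 receptor; B-score is computed from the integrated fluorescence ratio over baseline after carbachol; higher B-score means a larger calcium signal and so more RGS4 inhibition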
Target sequence (P49798 whole entry, looked up): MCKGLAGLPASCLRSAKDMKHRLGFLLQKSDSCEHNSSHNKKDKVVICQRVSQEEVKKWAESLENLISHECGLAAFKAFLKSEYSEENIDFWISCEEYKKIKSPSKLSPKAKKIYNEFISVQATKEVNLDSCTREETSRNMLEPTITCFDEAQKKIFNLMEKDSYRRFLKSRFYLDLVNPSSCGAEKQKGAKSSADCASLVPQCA
MrgX1 allo act – human MrgX1 positive allosteric modulation, primary screen; MrgX1-HEK293, Fluo-4 calcium flux, FDSS; stronger effect = higher value; 310,000 compounds, 0.63% hits; Q96LB2; B-score at 10 µM;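 active means plate-corrected calcium response at least 3 library SD above typical, normal starting fluorescence, not activating the receptor alone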;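 further: compound read alongside a low EC10 to EC30 dose of BAM8-22 agonist; peak minus trough fluorescence over baseline measured at the second addition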
MrgX1 antagonist – antagonists of human MrgX1 receptor; Q96LB2; MRGX1-HEK293 calcium flux, Fluo-4, BAM8-22 antagonism; stronger effect = lower value; B-score at 10 µM; 310,000 compounds, 1.3% hits;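 active means calcium-response B-score plate-corrected more than 3 library SD below zero, starting fluorescence within 5 deviations, no agonist response on first addition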;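 further: peak minus trough fluorescence over baseline after final BAM8-22 challenge near maximal dose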
MrgX1 agonist – agonists of human MrgX1 receptor; MrgX1-HEK293 cells, Fluo-4 calcium fluorescence, agonist mode; stronger effect = higher value; Q96LB2; B-score at 10 µM; 310,000 compounds, 0.44% hits;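 active means calcium response B-score plate-corrected fluorescence ratio at least 3 library SD, with starting fluorescence B-score inside 5 SD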
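Test system: HEK293 cells stably expressing human MrgX1 receptor; amount: 15,000 cells per well; doses: compound delivered in addition one of three; times: overnight plating before 1 h dye loading; detection: Fluo-4 NW calcium-flux fluorescence, kinetic read; read-out basis: B-scored fluorescence response ratio; controls: positive and negative controls per plate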
* = called active by the depositor; i = inactive; . = no result given; ! = a repeat was not active. Sampled rows, rich in hits. Any-hit rate of the full collection: about 3.5%.

SMILES	RGS4 pot	RGS4 block	MrgX1 allo act	MrgX1 antagonist	MrgX1 agonist
O=C(CCC1CCCN(Cc2cccc(Cl)c2)C1)NCc1ccccc1F (configuration not stated)	i	i	i	i	i
CCN(CC)CCCN1C=C2C(=O)C(C)(OC(=O)CCC(=O)OC)C(=O)C=C2C=C1C1CC1 (configuration not stated)	i	i	i	-5.5*	i
Cc1c(Cl)cccc1NC(=O)c1ccc(-n2ccnc2)nc1	i	i	i	i	i
N/C(=N\OC(=O)C1CCCCC1)c1ccncc1	i	i	i	-4.5*	i
CC(=O)NC(=S)Nc1ccc([N+](=O)[O-])cc1C	i	i	i	-8*	i
COc1cc(OC)c(NC(=S)NCc2ccccc2)cc1Cl	i	i	i	i	i
CC(C)CS(=O)(=O)C1=NN2C(=N)/C(=C\c3ccc(OC(=O)c4ccco4)cc3)C(=O)N=C2S1	i	i	i	i	29*
CC(=O)Nc1ccc(OCCOc2ccc(/C=C3/C(=N)N4C=CSC4=NC3=O)cc2)cc1	i	i	i	i	30*
CCOc1ccc(NC(=O)CN(C)C(=O)Cc2c[nH]c3ccccc23)cc1OCC	i	i	i	i	i
Cc1cccc(OCC(O)Cn2c(N3CCCCC3)nc3c2c(=O)n(C)c(=O)n3C)c1 (configuration not stated)	i	i	7.2*	i	i
C=CCNC(=O)c1ccc(C(=O)c2ccccc2)cc1	i	i	i	i	i
CCOC(=O)C1(Cc2cccc(F)c2)CCN(C(=O)Cn2cnnn2)CC1	i	i	i	i	i
COc1ccc(Cl)cc1NS(=O)(=O)c1ccc(S(=O)(=O)N2CCCC2)cc1	i	i	i	i	i
COc1ccc(/C=N/Nc2nnc(Cc3ccccc3)c(=O)[nH]2)cc1	i	i	i	i	28*
O=C(COC(=O)CCCSc1nc2ccccc2[nH]1)Nc1ccc(Cl)cc1	i	i	i	i	i
CCCCn1c(N)c(N(CCOC)C(=O)c2ccc3c(c2)C(=O)N(c2cc(C)ccc2C)C3=O)c(=O)[nH]c1=O	i	i	12*	i	i
CCC(=O)c1cn(CC(=O)Nc2ccc(C)cc2C)c2ccccc12	i	i	i	i	i
CC1=C/C(=N\OS(=O)(=O)c2ccccc2)C(C(C)C)=CC1=O	.	.	i	-4.6*	i
Cc1ccc(C(=O)NN2C(=O)/C(=C/c3cn(C)c4ccccc34)SC2=S)cc1	.	.	i	-4.8*	i
CCCCn1c(N)c(N(CC(C)C)C(=O)CC2CCCC2)c(=O)[nH]c1=O	i	i	i	i	i
CCCC(C)NC(=O)CN1C(=O)NC2(CCc3ccccc32)C1=O (configuration not stated)	i	i	i	i	i
Cc1ccc(NC(=O)c2cccc(Oc3ccc([N+](=O)[O-])cc3)c2)c(C(=O)O)c1	i	i	i	i	i
Cc1ccc(-n2c3nc(=O)n(C)c(=O)c-3cc3ccccc32)cc1	-8*	i	i	i	i
CCOC(=O)c1c(-c2ccccc2)oc2ccc(OCC(O)CNCCN(C)C)cc12 (configuration not stated)	-7.6*	i	i	i	i
CCc1ccc(-c2nc(CSCC(=O)N3CCN(c4ccccn4)CC3)c(C)o2)cc1	i	i	i	-7.1*	i
Cn1c(=O)n(CCC(=O)O)c2ccccc21	i	i	i	i	i
COc1ccc(N(CCC(=O)Nc2ccccc2F)S(=O)(=O)c2ccc(C)cc2C)cc1	i	i	i	i	i
CC(C)N(CCCNC(=O)c1ccc(CS(=O)(=O)c2c(Cl)cccc2Cl)o1)Cc1ccccc1	-8.6*	i	i	i	i
O=C(/C=C/c1ccc([N+](=O)[O-])cc1)/C=C/c1ccco1	i	16*	i	i	i
